Measured values as given in ChEMBL document CHEMBL2412984, “Indole derivatives as dual-effective agents for the treatment of neurodegenerative diseases: synthesis, biological evaluation, and molecular modeling studies” (Bioorg Med Chem, 2013).
Calls of active or inactive are those of the source. The calls are words filed in the database; no cut-off is given here.

What was measured:
[1] = Antioxidant activity assessed as inhibition of ABTS free radical generation at 17 uM after 20 mins by UV spectrophotometric analysis relative to control; type: functional
Outline: (§1)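 ABTS radical cation formed by mixing ABTS diammonium salt (96 mg) and potassium persulfate (33 mg) in 25 mL 0.1 M phosphate buffer pH 7.0, then left in the dark at room temperature for 16 h before use. Samples made fresh as 2 mM stocks in methanol/phosphate buffer 1:1 and assayed in triplicate. Absorbance read at 734 nm; %I = (A_blank − A_sample)/A_blank.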

[2] = Antioxidant activity assessed as inhibition of ABTS free radical generation after 20 mins by UV spectrophotometric analysis relative to control; type: functional; outline: as §1
[3] = Antioxidant activity assessed as inhibition of ABTS free radical generation at 33 uM after 20 mins by UV spectrophotometric analysis relative to control; type: functional
Outline: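 ABTS radical cation was generated from ABTS diammonium salt and potassium persulfate in 0.1 M phosphate buffer, pH 7.0, and left in the dark at room temperature for 16 h before use. Sample stocks (2 mM) were freshly prepared in methanol/phosphate buffer 1:1 and tested in triplicate. Absorbance was read at 734 nm, with inhibition calculated as %I = (A_blank − A_sample)/A_blank.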

[4] = molecular target: Glutamate receptor ionotropic, NMDA 2B (Rattus norvegicus, UniProt Q00960); experiment: Displacement of [3H]-ifenprodil from Wistar rat cerebral cortex GluN2B after 120 mins; type: tissue-based
Glutamate receptor ionotropic, NMDA 2B, sequence (Q00960 whole entry): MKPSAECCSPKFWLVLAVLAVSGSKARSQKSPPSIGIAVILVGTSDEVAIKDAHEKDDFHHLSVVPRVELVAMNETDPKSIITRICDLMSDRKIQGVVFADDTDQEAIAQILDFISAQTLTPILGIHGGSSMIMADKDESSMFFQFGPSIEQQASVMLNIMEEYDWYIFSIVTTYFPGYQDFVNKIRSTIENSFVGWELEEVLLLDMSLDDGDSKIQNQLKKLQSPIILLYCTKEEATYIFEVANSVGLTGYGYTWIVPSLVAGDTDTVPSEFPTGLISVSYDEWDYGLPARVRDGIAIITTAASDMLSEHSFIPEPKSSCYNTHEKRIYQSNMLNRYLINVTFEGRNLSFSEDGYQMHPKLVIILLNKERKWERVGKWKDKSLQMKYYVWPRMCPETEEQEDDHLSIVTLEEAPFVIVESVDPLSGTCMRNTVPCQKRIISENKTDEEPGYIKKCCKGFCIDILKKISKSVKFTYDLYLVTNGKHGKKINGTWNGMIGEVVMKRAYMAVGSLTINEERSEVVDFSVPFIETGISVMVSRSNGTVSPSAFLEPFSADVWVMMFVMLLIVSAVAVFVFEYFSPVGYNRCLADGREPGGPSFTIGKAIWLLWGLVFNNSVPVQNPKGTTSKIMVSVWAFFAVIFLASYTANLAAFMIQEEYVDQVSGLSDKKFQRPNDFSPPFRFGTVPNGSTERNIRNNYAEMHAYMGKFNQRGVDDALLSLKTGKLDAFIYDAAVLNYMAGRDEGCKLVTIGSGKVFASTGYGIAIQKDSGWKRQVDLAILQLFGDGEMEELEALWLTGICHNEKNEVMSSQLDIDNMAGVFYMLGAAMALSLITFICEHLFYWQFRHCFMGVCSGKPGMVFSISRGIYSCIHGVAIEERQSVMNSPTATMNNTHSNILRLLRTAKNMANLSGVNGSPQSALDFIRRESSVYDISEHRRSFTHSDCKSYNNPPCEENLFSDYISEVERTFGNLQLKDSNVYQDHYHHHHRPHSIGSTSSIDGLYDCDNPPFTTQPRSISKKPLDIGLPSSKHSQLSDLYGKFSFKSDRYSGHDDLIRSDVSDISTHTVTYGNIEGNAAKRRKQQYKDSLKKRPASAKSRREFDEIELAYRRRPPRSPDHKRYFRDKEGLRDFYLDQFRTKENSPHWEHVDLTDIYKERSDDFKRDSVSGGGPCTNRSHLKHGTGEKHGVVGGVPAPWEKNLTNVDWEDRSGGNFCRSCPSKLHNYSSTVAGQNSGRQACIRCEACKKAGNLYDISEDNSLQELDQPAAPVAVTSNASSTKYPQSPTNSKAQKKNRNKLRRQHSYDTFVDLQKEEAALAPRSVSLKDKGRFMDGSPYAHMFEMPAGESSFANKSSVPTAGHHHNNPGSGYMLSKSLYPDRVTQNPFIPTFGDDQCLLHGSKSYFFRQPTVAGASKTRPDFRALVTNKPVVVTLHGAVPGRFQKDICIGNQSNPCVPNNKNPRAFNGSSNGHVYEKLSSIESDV
Outline: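 Membranes from cerebral cortices of male Wistar-derived rats (175 g) prepared in Tris–HCl pH 7.4. A 5 mg aliquot was incubated with 2 nM [3H]ifenprodil plus 5 μM GBR-12909, which blocks non-polyamine-sensitive sites, for 120 min at 4 °C. Nonspecific binding defined with 10 μM ifenprodil. Membranes filtered, washed and counted. Three test concentrations run in duplicate.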

| SMILES | inhibition [1] | inhibition [2] | inhibition [3] [%] | IC50 [4] [nM] |
| --- | --- | --- | --- | --- |
| O=C(CN1CCC(Cc2ccccc2)CC1)c1c[nH]c2cc(O)ccc12 | > 93.9% | Dose-dependent effect | – | – |
| O=C(CN1CCC(Cc2ccccc2)CC1)c1c[nH]c2ccc(O)cc12 | > 92.1% | Dose-dependent effect | – | – |
| O=C(O)/C=C/c1ccc(O)c(O)c1 | 71.5% | – | – | – |
| c1ccc2[nH]ccc2c1 | inactive | – | 25 | – |
| O=C(O)c1cc(O)c(O)c(O)c1 | > 94.1% | – | – | – |
| O=C(C(=O)N1CCC(Cc2ccccc2)CC1)c1c[nH]c2ccc(O)cc12 | 80.1% | Dose-dependent effect | – | – |
| O=C(C(=O)N1CCC(Cc2ccccc2)CC1)c1c[nH]c2cc(O)ccc12 | 70.7% | Dose-dependent effect | – | – |
| COc1ccc2[nH]ccc2c1 | inactive | – | 47.6 | – |
| O=C(NC1CCN(CC(=O)c2c[nH]c3ccc(O)cc23)CC1)c1ccc(O)c(O)c1 | > 94.1% | Dose-dependent effect | – | 660 |
